# Columns and labels:
# Human alphaherpesvirus 3 [1] = experiment: Effective concentration of compound against Varicella-Zoster Virus (VZV); Range is 0.06-0.12 uM; type: functional, organism-based
# [2] = biological target: T1, Thymidine kinase, cytosolic (Homo sapiens) (UniProt P04183); conditions: herpes simplex virus
# T1 sequence (whole entry): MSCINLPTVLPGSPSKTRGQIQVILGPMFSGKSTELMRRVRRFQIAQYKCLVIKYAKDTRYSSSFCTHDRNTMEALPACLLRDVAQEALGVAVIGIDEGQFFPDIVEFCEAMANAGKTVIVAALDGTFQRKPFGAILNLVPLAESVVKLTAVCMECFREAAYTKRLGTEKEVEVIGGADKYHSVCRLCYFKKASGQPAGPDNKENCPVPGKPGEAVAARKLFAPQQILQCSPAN
# [3] = Catalytic rate constant was determined; type: ADME
# Human alphaherpesvirus 3 [4] = experiment: Minimum cytotoxic concentration that causes alterations of VZV infected Osteosarcoma cell morphology; type: functional
# HFF [5] = experiment: Cytotoxic concentration for 50% inhibition of cell growth of HSV-1 infected HFF cells determined by CPE assay; type: functional; conditions: Homo sapiens
# Human alphaherpesvirus 3 [6] = experiment: Cytotoxic concentration that causes growth inhibition of VZV infected Osteosarcoma cells; type: functional
# Human alphaherpesvirus 3 [7] = experiment: Antiviral activity against YS/R strain of thymidine kinase negative(TK-) Varicella-Zoster Virus (VZV); type: functional, organism-based
# [8] = Inhibitory activity against HSV-1-TK transfected osteosarcoma cells; type: functional
# Procedure, shortened: (§1)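 Osteosarcoma lines (143B-TK⁻ with 0.1 mg/mL 5-BrdU selection; MG-63-hTK1; 143B-TK⁺-HSV1-WT with HAT) grown in MEM/10% FCS. Seeded at 2 × 10³ (143B lines) or 1.5 × 10³ (MG-63) cells/well, exposed to five concentrations over 0.5–500 μM for 4.5 days at 37 °C/5% CO₂. XTT added for 9 h, A450 (ref 750 nm) read against untreated wells. Three independent series in triplicate.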
# Human alphaherpesvirus 3 [9] = experiment: Effective concentration against TK+ Varicella-Zoster Virus (VZV)YS strain; type: functional, organism-based
# [10] = tested on: Thymidine kinase (Herpes simplex virus type 1); experiment: Catalytic turnover constant against HSV-1 thymidine kinase
# Human alphaherpesvirus 3 [11] = experiment: Effective concentration against TK- Varicella-Zoster Virus (VZV) 07/1 strain; type: functional, organism-based
# [12] = Cytotoxic concentration against non transfected osteosarcoma cells non transfected (MG-63-hTK1); type: functional; procedure, shortened: as §1
# Human alphaherpesvirus 3 [13] = experiment: Effective concentration against TK+ Varicella-Zoster Virus (VZV) OKA strain; type: functional, organism-based
# [14] = Minimum cytotoxic concentration that causes microscopically detectable alterations of cell morphology; type: functional
# Human alphaherpesvirus 2 = experiment: Inhibitory concentration required to reduce HSV-2 induced cytopathogenic effect (CPE) by 50 % in HFF cells; type: functional, organism-based; conditions: Human alphaherpesvirus 2, HFF
# Human alphaherpesvirus 3 [15] = experiment: Antiviral activity against YS strain of thymidine kinase positive(TK+) Varicella-Zoster Virus (VZV); type: functional, organism-based
# Human alphaherpesvirus 3 [16] = experiment: Effective concentration against TK- Varicella-Zoster Virus (VZV) YS/R strain; type: functional, organism-based
# [17] = Inhibition constant against HSV-1 TK; type: functional, herpes simplex virus
# Homo sapiens [18] = organism: Homo sapiens; experiment: Inhibitory concentration required to reduce HSV-2 induced cytopathogenic effect in human skin fibroblast; type: functional, organism-based
# Homo sapiens [19] = organism: Homo sapiens; experiment: (§2) Inhibitory concentration required to reduce HSV-1 induced cytopathogenic effect (CPE) in human skin fibroblast; type: functional, organism-based
# HFF [20] = experiment: Cytotoxic concentration for 50% inhibition of cell growth of HSV-2 infected HFF cells determined by CPE assay; type: functional; conditions: Homo sapiens
# Homo sapiens [21] = organism: Homo sapiens; experiment: Cytotoxic concentration that produces 50% growth inhibition of human skin fibroblast in CPE assay; type: functional
# [22] = Cytotoxic concentration against HSV-1 TK- transfected osteosarcoma cells; type: functional; conditions: Human alphaherpesvirus 1; procedure, shortened: as §1
# Human alphaherpesvirus 3 [23] = experiment: Antiviral activity against 07/1 strain of thymidine kinase negative (TK-) Varicella-Zoster Virus (VZV); type: functional, organism-based
# [24] = Cytotoxic concentration that produces 50% inhibition of cell growth.; type: functional
# Human alphaherpesvirus 1 [25] = experiment: Inhibitory concentration required to reduce HSV-1 induced cytopathogenic effect (CPE) by 50 % in HFF cells; type: functional, organism-based, herpes simplex virus; conditions: Human alphaherpesvirus 1, HFF
# Human alphaherpesvirus 3 [26] = experiment: Antiviral activity against OKA strain of thymidine kinase positive(TK+) Varicella-Zoster Virus (VZV); type: functional, organism-based
# [27] = Cytotoxic concentration against HSV-1 TK-transfected osteosarcoma cells; type: functional; conditions: Human alphaherpesvirus 1; procedure, shortened: as §1
# HFF [28] = experiment: Concentration for HSV-2 plaque reduction (VPR) by 50% in HFF cells; type: functional, cell-based; conditions: Homo sapiens
# Human alphaherpesvirus 1 [29] = experiment: as §2; type: functional, organism-based, herpes simplex virus
# Homo sapiens [30] = organism: Homo sapiens; experiment: Inhibitory concentration required to reduce HSV-2 induced virus plaque reduction (VPR) in human skin fibroblast; type: functional, organism-based
# Homo sapiens [31] = organism: Homo sapiens; experiment: Inhibitory concentration required to reduce HSV-1 induced virus plaque reduction (VPR) in human skin fibroblast; type: functional, organism-based
# HFF [32] = experiment: Concentration for HSV-1 plaque reduction (VPR) by 50% in HFF cells; type: functional, cell-based; conditions: Homo sapiens
smiles,measurement,setting,value
O=c1[nH]c(=O)n([C@H]2C[C@@H](CO)[C@H](O)C2)cc1/C=C/Br,EC50,Human alphaherpesvirus 3 [1],0.12 µM
Cc1cn([C@H]2C[C@H](O)[C@@H](CO)O2)c(=O)[nH]c1=O [DOXRIBTIMINE],k cat,[2],0.35 s⁻¹
same,k cat,[3],0.35 s⁻¹
O=c1[nH]c(=O)n([C@H]2C[C@H](O)[C@]3(CO)C[C@H]23)cc1I,MCC,Human alphaherpesvirus 3 [4],> 5 µM
same,CC50,HFF [5],> 275 µM
same,CC50,Human alphaherpesvirus 3 [6],> 200 µM
same,EC50,Human alphaherpesvirus 3 [7],3 µM
same,CC50,[8],25 µM
same,EC50,Human alphaherpesvirus 3 [9],0.12 µM
same,k cat,[10],0.14 s⁻¹
same,EC50,Human alphaherpesvirus 3 [11],> 5 µM
same,CC50,[12],300 µM
same,EC50,Human alphaherpesvirus 3 [13],0.16 µM
same,MCC,[14],> 5 µM
same,EC50,Human alphaherpesvirus 2,9.06 µM
same,k cat,[3],0.14 s⁻¹
same,EC50,Human alphaherpesvirus 3 [15],0.12 µM
same,EC50,Human alphaherpesvirus 3 [16],3 µM
same,Ki,[17],85.8 µM
same,EC50,Homo sapiens [18],9.06 µM
same,EC50,Homo sapiens [19],> 275 µM
same,CC50,HFF [20],> 275 µM
same,CC50,Homo sapiens [21],> 275 µM
same,CC50,[22],> 500 µM
same,EC50,Human alphaherpesvirus 3 [23],> 5 µM
same,CC50,[24],> 200 µM
same,EC50,Human alphaherpesvirus 1 [25],> 275 µM
same,EC50,Human alphaherpesvirus 3 [26],0.16 µM
same,CC50,[27],25 µM
Nc1nc2c(ncn2COCCO)c(=O)[nH]1 [ACYCLOVIR],EC50,HFF [28],1.68 µM
same,EC50,Human alphaherpesvirus 1 [29],2.22 µM
same,EC50,Homo sapiens [30],1.68 µM
same,EC50,Human alphaherpesvirus 2,10.2 µM
same,EC50,Homo sapiens [18],10.2 µM
same,EC50,Homo sapiens [31],1.1 µM
same,EC50,Human alphaherpesvirus 1 [25],2.22 µM
same,EC50,HFF [32],1.1 µM

# — ChEMBL document CHEMBL1144911, “Synthesis and biological evaluation of 5-substituted derivatives of the potent antiherpes agent (north)-methanocarbathymine” (J Med Chem, 2003)
